Series [1] concerns the target T1, GABA-A receptor; anion channel (Rattus norvegicus) (UniProt O09028+P15431+P18506+P18508+P19969+P20236+P23574+P23576+P28471+P28473+P30191+P62813+P63079+P63138+Q91ZM7+Q9ES14). The experiment in a line: Displacement of [3H]flunitrazepam from GABA-A benzodiazepine receptor of rat cerebral cortex at 500 nM. Format: tissue-based. The essentials:
(§1)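 Rat cerebral cortex membranes were incubated with [3H]flunitrazepam in the presence of the test agent at a single concentration (nM), run in triplicate with under 7% variation between values. Binding is reported as % inhibition of [3H]flunitrazepam binding.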

The test system of series [2] is Rattus norvegicus. In words: Minimum effective dose (ip) tested for its anxiolytic activity in rat using the shock-induced suppression of drinking (SSD) test; NS is No Significant activity at 25 mg/Kg. It is filed as functional, organism-based. The essentials: (§2)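 Shock-induced suppression of drinking (Vogel-type conflict) in rats, with compounds given intraperitoneally at one or more dose levels, 8 rats per dose. MED is the lowest dose giving a significant increase (p < 0.05, Student's t test) in the mean number of shocks taken versus vehicle control.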

The target in series [3] is GABA-A receptor; anion channel. In words: (§3) Inhibition of [3H]flunitrazepam binding to GABA-A benzodiazepine receptor of rat cerebral cortex. It is filed as tissue-based.
The subject of series [4] is Rattus norvegicus. The experiment in a line: Minimum effective dose (ip) tested for its anxiolytic activity in rat using the shock-induced suppression of drinking (SSD) test; NS is No Significant activity at […]. Format: functional, organism-based. The method in brief: as §2
Series [5] concerns Rattus norvegicus. In words: Minimum effective dose (po) tested for its anxiolytic activity in rat using the shock-induced suppression of drinking (SSD) test; NS is No Significant activity at […]. Format: functional, organism-based. The method in brief:
(§4)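 Rats (n = 8 per dose) were dosed orally at one or more levels and then run in the shock-induced suppression of drinking conflict test. MED is the dose producing a significant rise (p < 0.05, Student's t test) in mean shocks accepted relative to vehicle-treated controls.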

Series [6] relates to GABA-A receptor; anion channel. In words: Inhibition of [3H]flunitrazepam binding to GABA-A benzodiazepine receptor of rat cerebral cortex (Not Significant at 5000 nM). It is filed as tissue-based. The method in brief:
as §1

The test system of series [7] is Rattus norvegicus. In words: Minimum effective dose (ip) tested for its anxiolytic activity in rat using the shock-induced suppression of drinking (SSD) test. Format: functional. To be noted: read-out: MED. The essentials: as §2
In series [8] the test system is Rattus norvegicus. In words: Minimum effective dose (ip) tested for its anxiolytic activity in rat using the shock-induced suppression of drinking (SSD) test; NS is No Significant activity at 50 mg/Kg. Format: functional, organism-based. The essentials:
as §2

Series [9] has as its target T1, GABA-A receptor; anion channel (Rattus norvegicus). In words: Displacement of [3H]flunitrazepam from GABA-A benzodiazepine receptor of rat cerebral cortex at 5000 nM. It is filed as tissue-based. The method in brief:
as §1

The test system of series [10] is Rattus norvegicus. In words: Minimum effective dose (po) tested for its anxiolytic activity in rat using the shock-induced suppression of drinking (SSD) test; NS is No Significant activity at 50 mg/Kg. It is filed as functional, organism-based. The essentials: as §4
Series [11] has as its target T1, GABA-A receptor; anion channel (Rattus norvegicus). The experiment in a line: Displacement of [3H]flunitrazepam from GABA-A benzodiazepine receptor of rat cerebral cortex at 50 nM. It is filed as tissue-based. The method in brief:
as §1
In general terms: Loss of bound radioactivity is the signal in a displacement assay; it reports binding, not function.

Series [12] deals with Rattus norvegicus. In words: Minimum effective dose (po) tested for its anxiolytic activity in rat using the shock-induced suppression of drinking (SSD) test. Format: functional. As to conditions: read-out: MED. The essentials: as §4
Series [13] concerns GABA-A receptor; anion channel. In words: Inhibition of [3H]flunitrazepam binding to GABA-A benzodiazepine receptor of rat cerebral cortex at 500 nM. It is filed as tissue-based. The essentials: as §1
Series [14] relates to Rattus norvegicus. In words: Minimum effective dose (ip) tested for its anxiolytic activity in rat using the shock-induced suppression of drinking (SSD) test; NS is No Significant activity at 25 mg/KG. Format: functional, organism-based. The method in brief: as §2
In series [15] the target is GABA-A receptor; anion channel. Described as §3. It is filed as tissue-based. The method in brief: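 [3H]Flunitrazepam displacement from rat cerebral cortex benzodiazepine receptors, run in triplicate with under 7% variation between values. IC50 is the concentration (nM) giving half-maximal inhibition of binding, determined from three or more concentrations.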
This is another data set of the same source.

The test system of a further series is Monkey. In words: Compound was tested for activity using primate conflict test in monkey. It is filed as functional. To be noted: Cercopithecidae, in Primates; read-out: MED.
The subject of series [16] is Rattus norvegicus. The experiment in a line: Compound was tested in vivo for activity to induce sedation or ataxia in rat using rotarod test. It is filed as functional.
The species named for series [17] is Rattus norvegicus. In words: Compound was tested for activity against ethanol-induced impairment of rotarod performance in rat. It is filed as functional. In general terms: Falling from the rotarod earlier than controls is read as motor impairment.
The species named for series [18] is Rattus norvegicus. In words: Sedative liability index (SLI) to indicate the separation between the anxiolytic and ataxic doses in rats. Format: functional. The method in brief:
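Ratio computed as rat rotorod ED50 (mg/kg) divided by the SSD minimum effective dose (mg/kg), with both given orally. The SSD MED is the lowest dose (N=8/dose) giving a significant increase (p < 0.05, Student's t test) in mean shocks taken over vehicle control in the rat shock-induced suppression of drinking test.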

The nature of series [19]: Ethanol interaction ratio (EIR) of the compound. It is filed as ADME. The essentials: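 Ratio computed as rat rotorod ED50 for drug given with ethanol (mg/kg) divided by the SSD minimum effective dose (mg/kg), both orally. The SSD MED is the lowest dose (N=8/dose) giving a significant rise (p < 0.05, Student's t test) in mean shocks taken versus vehicle in the rat shock-induced suppression of drinking test.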

The test system of series [20] is Rattus norvegicus. The experiment in a line: Compound was tested in vivo for antagonistic activity against metrazole-induced convulsions in rat. Format: functional.
Series [21] deals with T1, GABA-A receptor; anion channel (Rattus norvegicus). In words: Displacement of [3H]flunitrazepam from GABA-A benzodiazepine receptor of rat cerebral cortex at 800 nM. Format: tissue-based. The method in brief:
as §1

Series [22] has as its system Rattus norvegicus. The experiment in a line: Minimum effective dose (ip) tested for its anxiolytic activity in rat using the shock-induced suppression of drinking (SSD) test; NS is No Significant activity at 160 mg/Kg. Format: functional, organism-based. The essentials:
as §2

In series [23] the test system is Rattus norvegicus. In words: Minimum effective dose (po) tested for its anxiolytic activity in rat using the shock-induced suppression of drinking (SSD) test; NS is No Significant activity at 100 MG/kG. It is filed as functional, organism-based. As to conditions: 100 M. The essentials:
as §4

For series [24], the target named is GABA-A receptor; anion channel. The experiment in a line: Inhibition of [3H]flunitrazepam binding to GABA-A benzodiazepine receptor of rat cerebellum. It is filed as tissue-based.
The target in series [25] is GABA-A receptor; anion channel. The experiment in a line: Inhibition of [3H]flunitrazepam binding to GABA-A benzodiazepine receptor of rat cortex.
Series [26] is filed under the species Rattus norvegicus. The experiment in a line: Compound was tested for activity against ethanol-induced impairment of rota rod performance in rat. Format: functional.
For series [27], the system named is Rattus norvegicus. The experiment in a line: Minimum effective dose (ip) tested for its anxiolytic activity in rat using the shock-induced suppression of drinking (SSD) test; NS is No Significant activity at 5 mg/Kg. Format: functional, organism-based. The method in brief:
as §2

Calls of active or inactive are those of the source. The rule behind the calls is not given here.

Consider 23 molecules from ChEMBL document CHEMBL1124612, “Synthesis and structure-activity relationships of a series of anxioselective pyrazolopyridine ester and amide anxiolytic agents” (J Med Chem, 1989).

A word on the inhibition: it is how much of the control response was suppressed. For `CCCCCn1ncc2c(N)c(C(=O)OCC(C)C)c(C)nc21`, the inhibition in [1] is 55%. In the series on Rattus norvegicus [2], the MED result was “inactive”.
By IC50 is commonly meant the concentration that gives 50% inhibition. For `CCCCCn1ncc2c(N)c(C(=O)OCC)c(CC)nc21`, the IC50 in [3] worked out at 302 nM. Besides, the MED result in the series on Rattus norvegicus [4] was “inactive”.
Regarding `CCCCCn1ncc2c(N)c(C(=O)OCC)c(C(C)C)nc21`, the inhibition in [1] turned out to be 54%. The MED result with Rattus norvegicus [5] was “inactive”.
Consider `CCNc1c(C(=O)OCC)c(C)nc2c1cnn2CC`, for which the concentration for half-maximal inhibition (IC50) entry in series [6] is reported as “Not Active”. Moreover, in the series with Rattus norvegicus [7], the minimal effective dose was determined as 25 mg/kg.
`CCOC(=O)c1c(C)nc2c(cnn2CCC(C)(C)C)c1N` showed an inhibition in [1] of 38%. The minimal effective dose result in the series with Rattus norvegicus [8] was “inactive”.
For `CCCCCn1ncc2c(N)c(C(=O)NCCCC)c(C)nc21`, the inhibition in series [9] was 31%. In the series with Rattus norvegicus [10], the MED entry is “inactive”.
As for `CCCCCn1ncc2c(N)cc(C)nc21`, in series [9], the inhibition was 13%. Besides, the minimal effective dose result in the series on Rattus norvegicus [8] was “inactive”.
As for `C=CCNC(=O)c1c(C)nc2c(cnn2CCCCC)c1N`, the inhibition in [11] came out at 0%. In the series with Rattus norvegicus [12], the minimal effective dose was determined as 50 mg/kg.
Consider `CCCCCn1ncc2c(O)c(C(=O)OCC)c(C)nc21`, for which, in series [13], the IC50 result is reported as “Not Active”. In the series on Rattus norvegicus [8], the minimal effective dose entry is “inactive”.
Regarding `CCOC(=O)c1c(C)nc2c(c(C)nn2CC)c1N`, the IC50 result in series [6] was “Not Active”. In addition, the MED entry with Rattus norvegicus [2] was “inactive”.
As to `C=CCCOC(=O)c1c(C)nc2c(cnn2CCCCC)c1N`, in series [3], the IC50 was found to be 174 nM. Further, in the series with Rattus norvegicus [8], the MED entry was “inactive”.
In turn, `C=CCOC(=O)c1c(C)nc2c(cnn2CC=C(C)C)c1N` displayed an IC50 in series [3] of 6.4 nM. The MED entry in the series with Rattus norvegicus [14] was “inactive”.
In turn, `C=CCNC(=O)c1cnc2c(cnn2CCC#CC)c1NC(=O)CC` came in with an inhibition in [1] of 28%. In addition, in the series on Rattus norvegicus [12], the minimal effective dose is 1.6 mg/kg.
The molecule `CCCCCn1ncc2c(N)c(C(=O)OC)c(C)nc21` came in with an inhibition in [9] of 54%.
Take `CCCCCn1ncc2c(N)c(C(=O)OC(C)C)c(C)nc21`: the inhibition in series [9] came out at 48%. Besides, in the series with Rattus norvegicus [12], the minimal effective dose is 50 mg/kg.
`CCCCCn1ncc2c(N)c(C(=O)O)c(C)nc21`: the IC50 entry in series [6] is on record as “Not Active”. Further, the minimal effective dose result with Rattus norvegicus [8] was “inactive”.
As for `C#CCCCn1ncc2c(N)c(C(=O)NCC=C)cnc21`, the IC50 in [15] is 9.3 nM. For the same molecule, the minimal effective dose in the series with Rattus norvegicus [12] was determined as 6.3 mg/kg.
Broadly, the ED50 is the dose that gives a 50% effect, or the effect in half of the subjects. As for `CN1C(=O)CN=C(c2ccccc2)c2cc(Cl)ccc21` [DIAZEPAM], the minimal effective dose in the series with Monkey was determined as 1.6 mg/kg; with Rattus norvegicus [12] it was 5 mg/kg. The ED50 in the series on Rattus norvegicus [16] was determined as 10.2 mg/kg; in the series listed under Rattus norvegicus [17], 2.5 mg/kg; in the series with Rattus norvegicus [20], 8.4 mg/kg. The same molecule yielded an SLI in the series filed under Rattus norvegicus [18] of 2. Besides, the EIR in [19] was 0.5.
In turn, `CCOC(=O)c1c(C)nc2c(cnn2CC)c1N(C)C` yielded an inhibition in [21] of 13%. For the same molecule, the MED result in the series on Rattus norvegicus [2] is “inactive”.
Regarding `CCOC(=O)c1cc2cnn(CC)c2nc1C`, in [9], the inhibition was determined as 14%. The NS result in the series on Rattus norvegicus [22] was “inactive”.
`C=CCOC(=O)c1cnc2c(cnn2CCCCC)c1N` registered an IC50 in [3] of 16 nM. Moreover, the MED entry in the series on Rattus norvegicus [23] is “inactive”.
For the molecule `C=CCNC(=O)c1cnc2c(cnn2CCC#CC)c1N`, the IC50 in series [3] came out at 81 nM; in series [24], 19 nM; in series [25], 81 nM. The minimal effective dose with Monkey was found to be 3.1 mg/kg; in the series on Rattus norvegicus [12], 0.8 mg/kg. The results for the ED50 in the series with Rattus norvegicus [16], in the series filed under Rattus norvegicus [26] and in the series on Rattus norvegicus [20] were 25.1 mg/kg, 3.1 mg/kg and 1 mg/kg, respectively. The molecule further gave an SLI in the series listed under Rattus norvegicus [18] of 31.4. Also, the EIR in [19] was 3.9.
Consider `CCCNc1c(C(=O)OCC)c(C)nc2c1cnn2CC`, for which, in [6], the IC50 result is “Not Active”. In the series with Rattus norvegicus [27], the MED entry is “inactive”.
